These results are taken from ChEMBL document CHEMBL1125183, “3-Hydroxy-3-methylglutaryl-coenzyme a reductase inhibitors. 7. Modification of the hexahydronaphthalene moiety of simvastatin: 5-oxygenated and 5-oxa derivatives” (J Med Chem, 1991).

Data set [1] deals with Canis familiaris. Briefly: Inhibition of cholesterol synthesis in cholestyramine-primed dogs at 4 mg/kg per day dose in Dog-1. It is filed as functional, Canis lupus familiaris. In a few lines:
(§1)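 Male beagles were fed a low-cholesterol semisynthetic diet once daily, with 12 g cholestyramine per day in the diet. Pretreatment plasma cholesterol was established, then one dog per compound received 4 mg/kg mixed into the diet for 21 days and was then crossed over to the lovastatin control at the same dose for 2-3 weeks. Jugular blood was taken twice weekly. Plasma cholesterol was measured colorimetrically (Liebermann-Burchard) after extraction and saponification and reported as % change from the resin-treated state.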

Data set [2] concerns Canis familiaris. Briefly: Inhibition of cholesterol synthesis in cholestyramine-primed dogs at 4 mg/kg per day dose in Dog-2. The format is functional, Canis lupus familiaris. In a few lines:
as §1

In data set [3] the test system is Canis familiaris. As to the kind of experiment: Inhibition of cholesterol synthesis in cholestyramine-primed dogs at 4 mg/kg per day dose in Dog-3:
The format is functional, Canis lupus familiaris. In a few lines:
as §1

Data set [4] is described as follows: Relative potency with respect to compactin. The format is ADME.
The target of data set [5] is T1, 3-hydroxy-3-methylglutaryl-coenzyme A reductase (Rattus norvegicus, UniProt P51639).
T1 sequence (P51639 whole entry): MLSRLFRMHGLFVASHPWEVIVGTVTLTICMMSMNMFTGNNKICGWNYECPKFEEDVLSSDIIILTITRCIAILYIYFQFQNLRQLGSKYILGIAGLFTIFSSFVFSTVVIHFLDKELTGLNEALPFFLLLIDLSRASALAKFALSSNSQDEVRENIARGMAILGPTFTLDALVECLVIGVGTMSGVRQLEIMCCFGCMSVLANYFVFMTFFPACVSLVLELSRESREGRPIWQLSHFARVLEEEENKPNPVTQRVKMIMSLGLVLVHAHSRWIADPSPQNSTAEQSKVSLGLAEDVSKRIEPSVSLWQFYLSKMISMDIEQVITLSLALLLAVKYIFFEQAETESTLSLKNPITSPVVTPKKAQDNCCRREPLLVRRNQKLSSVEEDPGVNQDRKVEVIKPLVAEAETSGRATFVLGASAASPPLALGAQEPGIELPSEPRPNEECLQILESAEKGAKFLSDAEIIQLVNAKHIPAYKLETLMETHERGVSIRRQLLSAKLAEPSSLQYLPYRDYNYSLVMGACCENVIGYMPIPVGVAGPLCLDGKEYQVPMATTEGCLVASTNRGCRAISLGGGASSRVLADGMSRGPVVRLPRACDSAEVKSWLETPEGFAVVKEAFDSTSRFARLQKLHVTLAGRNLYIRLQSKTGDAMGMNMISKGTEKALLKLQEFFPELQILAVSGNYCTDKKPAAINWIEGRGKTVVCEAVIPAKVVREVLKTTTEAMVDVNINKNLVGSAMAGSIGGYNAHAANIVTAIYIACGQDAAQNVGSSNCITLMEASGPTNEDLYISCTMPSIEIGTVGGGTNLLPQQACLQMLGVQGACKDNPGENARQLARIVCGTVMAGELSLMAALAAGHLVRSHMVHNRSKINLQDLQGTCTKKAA
As to the kind of experiment: In vitro ability to inhibit solubilized, partially purified, rat liver HMG-CoA reductase. The procedure, abridged: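 Enzyme tested as the sodium salt of the dihydroxy carboxylate form, against solubilized, partially purified rat liver HMG-CoA reductase. Conditions follow a procedure the paper cites from earlier work.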

The species named for another data set is Rattus norvegicus. Briefly: The compound was evaluated for acute inhibition of cholesterol synthesis in rat; percent change of [14C]cholesterol. It is filed as functional. The procedure, abridged:
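Rats received a single oral dose of 0.45 mg/kg. Synthesis of cholesterol from [14C]acetate was measured at a fixed time after dosing and reported as % change in [14C]cholesterol.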

For data set [6], the system named is Canis familiaris. As to the kind of experiment: Inhibition of cholesterol synthesis in cholestyramine-primed dogs at 4 mg/kg per day dose in Dog 1. It is filed as functional, Canis lupus familiaris. In a few lines: as §1
Data set [7] relates to Canis familiaris. As to the kind of experiment: Inhibition of cholesterol synthesis in cholestyramine-primed dogs at 4 mg/kg per day dose in Dog-3. It is filed as functional, Canis lupus familiaris. The procedure, abridged: as §1
Data set [8] has as its system Canis familiaris. As to the kind of experiment: Inhibition of cholesterol synthesis in cholestyramine-primed dogs at 4 mg/kg per day dose in Dog 2. It is filed as functional, Canis lupus familiaris. In a few lines: as §1

As for `CC[C@H](C)C(=O)O[C@H]1C[C@@H](C)C=C2C=C[C@H](C)[C@H](CC[C@@H]3C[C@@H](O)CC(=O)O3)C21` (some centres not stated), the Change in the data set with Canis familiaris [1] was 25%; in the data set with Canis familiaris [2] it was 38%; in the data set with Canis familiaris [3] it was 25%.

Regarding `CCC(C)(C)C(=O)O[C@H]1C[C@H](C)C(=O)[C@@H]2CC[C@H](C)[C@H](CC[C@@H]3C[C@@H](O)CC(=O)O3)C12` (some centres not stated), the Relative potency in [4] worked out at 63. This molecule yielded an IC50 in [5] of 59 nM. For the same molecule, in the data set listed under Rattus norvegicus, the Change is on record as -68%.

The molecule `CCC(C)(C)C(=O)O[C@H]1C[C@H](C)[C@H](O)[C@@H]2CC[C@H](C)[C@H](CC[C@@H]3C[C@@H](O)CC(=O)O3)C12` (some centres not stated) came in with a Relative potency in [4] of 11.1. This molecule displayed an IC50 in data set [5] of 269 nM.

On to `CCC(C)(C)C(=O)O[C@H]1CC(C)(C)O[C@@H]2CC[C@H](C)[C@H](CC[C@@H]3C[C@@H](O)CC(=O)O3)C12` (some centres not stated), for which the Relative potency in data set [4] was 70. For the same molecule, the Change in the data set with Canis familiaris [6] is reported as 20%; in the data set filed under Rattus norvegicus, -67%. The same molecule displayed an IC50 in [5] of 35 nM.

Molecule `CCC(C)(C)C(=O)O[C@H]1C[C@@H](C)[C@@H](O)[C@@H]2CC[C@H](C)[C@H](CC[C@@H]3C[C@@H](O)CC(=O)O3)C12` (some centres not stated) yielded a Relative potency in [4] of 73. Further, the Change is 19% with Canis familiaris [7] and -37% in the data set listed under Rattus norvegicus. The molecule also registered a half-maximal inhibitory concentration (IC50) in [5] of 40.8 nM.

`CCC(C)(C)C(=O)O[C@@H](C[C@@H](C)CO)C1[C@H](O)CC[C@H](C)[C@@H]1CC[C@@H]1C[C@@H](O)CC(=O)O1` (some centres not stated) showed a Relative potency in data set [4] of 0.5. The midpoint of inhibition in data set [5], the IC50, lay at 2800 nM.

`CCC(C)(C)C(=O)O[C@H]1C[C@@H](C)[C@@H](OC(=O)NCc2ccccc2)[C@@H]2CC[C@H](C)[C@H](CC[C@@H]3C[C@@H](O)CC(=O)O3)C12` (some centres not stated) had a Relative potency in data set [4] of 360. The IC50 in [5] was 5 nM. In addition, the Change in the data set listed under Rattus norvegicus is -27%.

Turning to `CCC(C)(C)C(=O)O[C@H]1C[C@@H](C)[C@@H](OC(=O)N(Cc2ccccc2)Cc2ccccc2)[C@@H]2CC[C@H](C)[C@H](CC[C@@H]3C[C@@H](O)CC(=O)O3)C12` (some centres not stated), the Relative potency in [4] amounted to 94. This molecule registered an IC50 in data set [5] of 16 nM. In addition, the Change in the data set listed under Rattus norvegicus is -4%.

Consider `C=C(C)C[C@H](OC(=O)C(C)(C)CC)C1[C@H](O)CC[C@H](C)[C@@H]1CC[C@@H]1C[C@@H](O)CC(=O)O1` (some centres not stated), for which the Relative potency in [4] was 0.9. Moreover, in data set [5], the IC50 came to 1700 nM.

In [4], `CCC(C)(C)C(=O)O[C@H]1C[C@@H](C)[C@@H](OP(=O)(c2ccccc2)c2ccccc2)[C@@H]2CC[C@H](C)[C@H](CC[C@@H]3C[C@@H](O)CC(=O)O3)C12` (some centres not stated) gave a Relative potency of 300. It took 6 nM to reach half-maximal inhibition in data set [5] (IC50). The Change in the data set filed under Rattus norvegicus is on record as -27%.

For `CCC(C)(C)C(=O)O[C@H]1C[C@@H](C)[C@@H](OCCc2ccccc2)[C@@H]2CC[C@H](C)[C@H](CC[C@@H]3C[C@@H](O)CC(=O)O3)C12` (some centres not stated), the Relative potency in data set [4] amounted to 300. In data set [5], 6 nM corresponded to half-maximal inhibition (IC50). The Change in the data set filed under Rattus norvegicus is recorded as -39%.

With `CCC(C)(C)C(=O)O[C@H]1C[C@@H](C)CC2CC[C@H](C)[C@H](CC[C@@H]3C[C@@H](O)CC(=O)O3)C21` (some centres not stated), in data set [4], the Relative potency stood at 138. Further, it took 13 nM to reach half-maximal inhibition in data set [5] (IC50).

As for `CCC(C)(C)C(=O)O[C@H]1C[C@H](C)[C@@H](O)[C@@H]2CC[C@H](C)[C@H](CC[C@@H]3C[C@@H](O)CC(=O)O3)C12` (some centres not stated), in [4], the Relative potency is listed as 61. The values for the Change in the data set with Canis familiaris [8] and in the data set listed under Rattus norvegicus were 34% and -54%, respectively. The same molecule registered an IC50 in data set [5] of 48.6 nM.

`CCC(C)(C)C(=O)O[C@H]1C[C@@H](C)C(=O)[C@@H]2CC[C@H](C)[C@H](CC[C@@H]3C[C@@H](O)CC(=O)O3)C12` (some centres not stated) registered a Relative potency in [4] of 125. For the same molecule, the IC50 in data set [5] amounted to 34 nM. For the same molecule, the Change in the data set filed under Rattus norvegicus is -56%.

As for `CCC(C)(C)C(=O)O[C@H]1C[C@@](C)(CSc2ccccc2)O[C@@H]2CC[C@H](C)[C@H](CC[C@@H]3C[C@@H](O)CC(=O)O3)C12` (some centres not stated), in data set [4], the Relative potency is recorded as 258. The molecule also gave an IC50 in data set [5] of 6.6 nM. The Change in the data set listed under Rattus norvegicus is recorded as -34%.

In data set [4], `CCC(C)(C)C(=O)O[C@H]1C[C@](C)(CSc2ccccc2)O[C@@H]2CC[C@H](C)[C@H](CC[C@@H]3C[C@@H](O)CC(=O)O3)C12` (some centres not stated) displayed a Relative potency of 280. The same molecule displayed an IC50 in data set [5] of 6 nM. Moreover, the Change in the data set listed under Rattus norvegicus is reported as 0%.
